For data set [1] the following is noted: cited from earlier work; for collapse pressure: room temperature; for "lift-off" temperature: linear alkanoic acids.
Data set [2] is described as follows: MTS cytotoxicity assay in Hs27 cells. The data set is classed as cell-based, human. The conditions noted are these: human, Hs27 cells (foreskin fibroblasts). In short, it runs like this: (§1)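 Cells kept in DMEM with 10% heat-inactivated newborn calf serum plus penicillin/streptomycin/amphotericin B at 37 °C, 5% CO₂. Seeded 5,000 per well. Compound in DMSO added at 1–1000 μM for 18 h, then MTS for 2 h. A490 read with A650 reference, medium+MTS background subtracted. Viability given as % of DMSO-treated cells, triplicates. CC₅₀ by linear regression of the two points bracketing 50%.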

A short description of data set [3]: MTS cytotoxicity assay in HaCaT cells. The data set is classed as cell-based, human. To be noted: human, HaCaT cells (spontaneously immortalized keratinocytes). In short, it runs like this:
as §1

Data set [4] is described as follows: Differential scanning calorimetry. The data set is classed as physicochemical. To be noted: DSC; for Transition temperature: 25 to 200 °C, 2.5 °C/min; for Enthalpy: phase transition, from integration of the thermograms. In short, it runs like this: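 Dry surfactant (1.0–1.5 mg) sealed in hermetic aluminum pans against an empty sealed-pan reference. Instrument calibrated with indium for temperature and enthalpy. Scanned 25–200 °C at 2.5 °C/min. Transition enthalpies obtained by integrating the thermograms.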

Data set [5] is described as follows: MTS cytotoxicity assay in Jurkat cells. The data set is classed as cell-based, human. The conditions noted are these: human, Jurkat cells (acute leukemia T lymphocytes). In short, it runs like this:
(§2)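 Jurkat cells kept in RPMI with 10% heat-inactivated FBS plus antibiotics at 37 °C, 5% CO₂. Seeded 25,000 per well. Compound in DMSO at 1–1000 μM for 16 h, then MTS for 4 h. A490 read with A650 reference, background-corrected. Viability normalized to DMSO controls, triplicates. CC₅₀ from regression line through the two viabilities nearest 50%.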

Data set [6] has as its system HaCaT, Hs27 and Jurkat cells. Kind of data set: MTS cytotoxicity assay, statements summarised over the cell lines. In kind it is cell-based. The conditions noted are these: for toxicity (MTS assay), in words: all three cell lines (HaCaT, Hs27, Jurkat), concentrations 1 to 1000 μM.
Data set [7] concerns Jurkat cells. The data set is described as follows: Apoptosis/necrosis assay, annexin V-FITC staining and flow cytometry. To be noted: 20 h incubation, compounds added at their CC50. In kind it is cell-based.
Data set [8] in a line: Langmuir monolayer compression isotherms at the air-water interface. In kind it is physicochemical. The conditions noted are these: for formation of stable monolayers at the air-water interface: 14 °C, 150 mM NaCl / 1.5 mM CaCl2 subphase; for "lift-off" temperature: πtrans versus temperature extrapolated to zero surface pressure. In short, it runs like this: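 Subphase was 150 mM NaCl plus 1.5 mM CaCl₂ in purified water (pH 7.0), held at set temperatures by circulating bath, with impurities vacuumed off. Spread 50 μL of 1.662 mM surfactant in dichloromethane:methanol 9:1, let solvent evaporate, then compressed symmetrically at 10 mm/min (7.5 cm²/min). Wilhelmy platinum plate. Limiting area by extrapolating linear condensed region to zero pressure. Three independent runs.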

Data set [9] concerns human Hs27 fibroblasts. Kind of data set: MTS cytotoxicity assay in Hs27 cells. In kind it is cell-based. The conditions noted are these: Hs27 cells, 18 h treatment then 2 h MTS, 1 to 1000 μM. In short, it runs like this: as §1
The test system of data set [10] is Spontaneously immortalized human keratinocytes (HaCaT). Kind of data set: MTS cytotoxicity assay in HaCaT cells. The data set is classed as cell-based. The conditions noted are these: HaCaT cells, 18 h treatment then 2 h MTS, 1 to 1000 μM. The method in brief:
as §1

Data set [11] has as its system Jurkat human T-cell lymphoblastic leukemia cells. Kind of data set: MTS cytotoxicity assay in Jurkat cells. The data set is classed as cell-based. The conditions noted are these: Jurkat cells, 16 h treatment then 4 h MTS, 1 to 1000 μM. In short, it runs like this:
as §2

The test system is the same in data set [12]. To be noted: value of the previous study; cited from earlier work.
The subject of data set [13] is Spontaneously immortalized human keratinocytes (HaCaT). To be noted: HaCaT cells, value of the previous study; cited from earlier work.
In data set [14] the test system is human Hs27 fibroblasts. The conditions noted are these: Hs27 cells, value of the previous study; cited from earlier work.
[15] abbreviates: insoluble monolayers at the air-water interface.

Where “and” joins values, the source holds several entries; their conditions need not be identical. Identical values can stand only once. Entries after “also recorded” stand apart in the source; their conditions may differ. Like-named read-outs stand apart in the source and are kept apart here.

The source of these data is publication PMC3764597 (Carbohydrate research, 2013).

As to 6-O-stearoyl galactopyranoside, in data set [1] (setting [15]), the limiting molecular area is on record as 32 Å^2. In addition, the collapse pressure in data set [1] is reported as 66 mN/m.
In the case of 6-O-stearoyl glucopyranoside, the limiting molecular area in data set [1] (setting [15]) is given as 44 Å^2. Also, in data set [1], the collapse pressure is on record as 43 mN/m.
`CCCCCCn1cc(CO[C@@H]2OC[C@@H](O)[C@H](O)[C@H]2O)nn1` [Compound 5a, (1-Hexyl-1H-1,2,3-triazol-4-yl)methyl β-D-xylopyranoside] registered a CC50 at 18 h in data set [2] of over 1000 µM. Also, the CC50 at 18 h in [3] was over 1000 µM. Besides, in data set [4], the Transition temperature was 120.1 ± 0.8 °C and the Enthalpy turned out to be 27 ± 4 kJ/mol. Also, the CC50 at 16 h in data set [5] is over 1000 µM. Moreover, the “toxicity (MTS assay), in words” value in [6] is on record as “not toxic”.
For the molecule `CCCCCCCCn1cc(CO[C@@H]2OC[C@@H](O)[C@H](O)[C@H]2O)nn1` [Compound 5b, (1-Octyl-1H-1,2,3-triazol-4-yl)methyl β-D-xylopyranoside], the results for the CC50 at 18 h in [2] and in data set [3] were 694 ± 3 µM and 890 ± 50 µM, respectively. In [7], the “mode of cell death (viable, apoptotic, necrotic cells)” value is recorded as “comparable with the positive controls for apoptosis”. This molecule had a Transition temperature in [4] of 126.9 ± 0.8 °C. Besides, the Enthalpy in data set [4] turned out to be 31 ± 5 kJ/mol. In data set [5], this molecule returned a CC50 at 16 h of 580 ± 60 µM.
Turning to `CCCCCCCCCCn1cc(CO[C@@H]2OC[C@@H](O)[C@H](O)[C@H]2O)nn1` [Compound 5c, (1-Decyl-1H-1,2,3-triazol-4-yl)methyl β-D-xylopyranoside], the CC50 at 18 h in data set [2] was found to be 180 ± 50 µM; in [3], 120 ± 30 µM. Further, in [4], the Transition temperature stood at 133.6 ± 0.1 °C. The molecule further registered an Enthalpy in [4] of 39 ± 2 kJ/mol. Further, in [5], half-maximal cytotoxicity (CC50 at 16 h) was put at 77 ± 9 µM. In addition, the “fold more toxic than 5b” value in data set [6] (in both Jurkat and HaCaT cells, from CC50 values) is on record as “approximately 8 fold”.
On to `CCCCCCCCCCCCn1cc(CO[C@@H]2OC[C@@H](O)[C@H](O)[C@H]2O)nn1` [Compound 5d, (1-Dodecyl-1H-1,2,3-triazol-4-yl)methyl β-D-xylopyranoside], for which, in [2], the CC50 at 18 h is over 1000 µM. In data set [3], this molecule yielded a CC50 at 18 h of over 1000 µM. Further, in data set [4], the Transition temperature is 130.1 ± 0.2 °C and the Enthalpy stood at 34 ± 2 kJ/mol. Besides, in [5], half-maximal cytotoxicity (CC50 at 16 h) was put at 26 ± 3 µM.
On to `CCCCCCCCCCCCCCn1cc(CO[C@@H]2OC[C@@H](O)[C@H](O)[C@H]2O)nn1` [Compound 5e, (1-Tetradecyl-1H-1,2,3-triazol-4-yl)methyl β-D-xylopyranoside], for which the CC50 at 18 h in [2] and in data set [3] was over 1000 µM each time. Moreover, in [4], the Transition temperature was 134.7 ± 0.4 °C. In data set [4], this molecule had an Enthalpy of 41 ± 1 kJ/mol. Also, the CC50 at 16 h in [5] is over 1000 µM. Besides, the “toxicity (MTS assay), in words” value in data set [6] was “not toxic”. Moreover, the “formation of stable monolayers at the air-water interface” value in [8] was “formed stable monolayers”. For the same molecule, the “Atrans: mean molecular area at phase transition” value in [8] (subphase 14 °C) was 68 Å^2/molecule and 68.5 ± 0.9 Å^2/molecule; in [8] (subphase 17 °C) it was 53.6 ± 0.9 Å^2/molecule; in data set [8] (subphase 22 °C), 47.5 ± 0.2 Å^2/molecule; in data set [8] (subphase 26 °C), 42.1 ± 0.7 Å^2/molecule; in data set [8] (subphase 30 °C) it was 38 Å^2/molecule and 38.0 ± 1.2 Å^2/molecule. Also, the “π max: maximum surface pressure (collapse pressure)” value in data set [8] (subphase 14 °C) amounted to 64.1 ± 0.5 mN/m; in [8] (subphase 17 °C) it was 62.4 ± 1.4 mN/m; in [8] (subphase 22 °C) it was 59.4 ± 0.6 mN/m; in data set [8] (subphase 26 °C), 53.0 ± 2.0 mN/m; in data set [8] (subphase 30 °C), 47.0 ± 3.0 mN/m. The “π trans: surface pressure at phase transition” value is 5.6 mN/m and 5.6 ± 0.2 mN/m in data set [8] (subphase 14 °C); 11.3 ± 0.2 mN/m in data set [8] (subphase 17 °C); 15.0 ± 0.1 mN/m in [8] (subphase 22 °C); 20.9 ± 0.2 mN/m in data set [8] (subphase 26 °C); 26 mN/m and 27.0 ± 0.5 mN/m in [8] (subphase 30 °C). Moreover, the “"lift-off" temperature” value in data set [8] is 9.2 °C.
In the case of `CCCCCCCCCCCCCCCCn1cc(CO[C@@H]2OC[C@@H](O)[C@H](O)[C@H]2O)nn1` [Compound 5f, (1-Hexadecyl-1H-1,2,3-triazol-4-yl)methyl β-D-xylopyranoside], the CC50 at 18 h in [2] and in data set [3] was over 1000 µM each time. The same molecule displayed a Transition temperature in data set [4] of 134.9 ± 0.1 °C. The molecule further gave an Enthalpy in data set [4] of 44 ± 2 kJ/mol. The same molecule yielded a CC50 at 16 h in data set [5] of over 1000 µM. Also, the “toxicity (MTS assay), in words” value in data set [6] is on record as “not toxic”. For the same molecule, the “formation of stable monolayers at the air-water interface” value in data set [8] is on record as “formed stable monolayers”. Further, the “Atrans: mean molecular area at phase transition” value is 84.0 ± 2.0 Å^2/molecule in data set [8] (subphase 22 °C); 70.0 ± 2.0 Å^2/molecule in data set [8] (subphase 26 °C); 65.0 ± 2.0 Å^2/molecule in data set [8] (subphase 30 °C); 61.0 ± 2.0 Å^2/molecule in [8] (subphase 33 °C); 51 Å^2/molecule and 51.2 ± 0.9 Å^2/molecule in [8] (subphase 37 °C). Also, the “π max: maximum surface pressure (collapse pressure)” value in [8] (subphase 22 °C) was 64.0 ± 3.0 mN/m; in data set [8] (subphase 26 °C), 58.6 ± 0.8 mN/m; in data set [8] (subphase 30 °C), 53.6 ± 1.0 mN/m; in data set [8] (subphase 33 °C), 51.6 ± 0.4 mN/m; in data set [8] (subphase 37 °C), 48.0 ± 2.0 mN/m. In addition, the “π trans: surface pressure at phase transition” value in [8] (subphase 22 °C) was 1.6 ± 0.2 mN/m; in data set [8] (subphase 26 °C), 6.8 ± 0.1 mN/m; in [8] (subphase 30 °C), 9.9 ± 0.1 mN/m; in data set [8] (subphase 33 °C), 11.6 ± 0.3 mN/m; in [8] (subphase 37 °C), 18 mN/m and 18.4 ± 0.4 mN/m. Further, the “"lift-off" temperature” value in data set [8] was 20.2 °C.
As for `O[C@@H]1[C@@H](O)[C@H](OCc2cn(CCC(F)(F)C(F)(F)C(F)(F)C(F)(F)C(F)(F)C(F)(F)F)nn2)OC[C@H]1O` [Compound 5g, (1-(3,3,4,4,5,5,6,6,7,7,8,8,8-Tridecafluorooctyl)-1H-1,2,3-triazol-4-yl)methyl β-D-xylopyranoside], the CC50 at 18 h in [2] is over 1000 µM. In data set [3], this molecule came in with a CC50 at 18 h of over 1000 µM. Moreover, in data set [4], the Transition temperature was 158 °C and 158.8 ± 0.2 °C; the Enthalpy is 45 ± 1 kJ/mol. Further, the 50% cytotoxic concentration (CC50) at 16 h in [5] was over 1000 µM. Further, in data set [6], the “toxicity (MTS assay), in words” value was “not toxic; also recorded: no measurable inhibition of cell viability”.
With `CCCCCCCCCCCCCCCC(=O)O` [hexadecanoic acid], the “"lift-off" temperature” value in data set [1] was about 26 °C.
Turning to `CCCCCCCCCCCCCC(=O)O` [tetradecanoic acid], the “"lift-off" temperature” value in data set [1] is “approximately 7 °C”.
Regarding `CCCCCCCCS[C@@H]1O[C@H](CO)[C@@H](O)[C@H](O)[C@H]1O` [β-OTG, β-octyl thioglucopyranoside, reference compound], the cytotoxic concentration (CC50) in data set [9] amounted to 380 ± 30 µM; in [10], 490 ± 60 µM; in data set [11], 310 ± 40 µM.
On to `CCCCCCCCO[C@@H]1OC[C@@H](O)[C@H](O)[C@H]1O` [β-OXP, β-octyl xylopyranoside], for which the CC50 in data set [12] is 460 ± 13 µM; in data set [13], 850 ± 30 µM; in data set [14], 760 ± 50 µM.
As for n-nonyl glucosamine, in data set [1] (25 °C), the limiting molecular area was 46 Å^2/molecule.
Consider n-octyl glucosamine, for which the limiting molecular area in data set [1] (25 °C) is 48 Å^2/molecule.
